95 molecules from ChEMBL document CHEMBL4513216, “Probing the Open Global Health Chemical Diversity Library for Multistage-Active Starting Points for Next-Generation Antimalarials” (ACS Infect Dis, 2020) can be followed below.

This data set is described as follows: Toxicity liver stage against HepG2, at 10uM. It is filed as cell-based. More on the design: test concentration 10 uM, cell line HepG2-A16-CD81EGFP. Particulars: human, HepG2-A16-CD81EGFP cells; read-out: INHIBITION
Put shortly: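 Uninfected HepG2-A16-CD81EGFP cells, 3 × 10^3 per well, 1536-well, plated on prespotted compound at 10 μM final, parasite-free screening media added to match infected plates; puromycin 10 μM positive, DMSO 0.5% negative; run in parallel with 48 h PbLuc assay at 37 °C, 5% CO2; viability by CellTiter-Glo luminescence, normalized to controls.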
On to `Cc1ccccc1C(=O)Nc1ccc(OC2CCN(C)CC2)cc1`, for which the cytotoxicity at 10 µM was -1.57%.

For `CC(C)(C)n1cc(C(=O)N2CCN(Cc3ccsc3)CC2)cn1`, the cytotoxicity at 10 µM is -5.79%.

On to `Cc1cccnc1CN1CCN(Cc2ccc(-c3cc[nH]n3)o2)CC1`, for which the cytotoxicity at 10 µM is -3.57%.

On to `CCOC(=O)C1CSCCN1C(=O)c1ccc(-n2nc(C)cc2C)cc1` (stereo not given), for which the cytotoxicity at 10 µM is -4.92%.

Regarding `COc1cc(F)c(NC(=O)N(C)Cc2cc(C)on2)cc1F`, the cytotoxicity at 10 µM was -4.25%.

For `CN(C)C(C)(C)CNCc1c[nH]nc1-c1cc2ccccc2o1`, the cytotoxicity at 10 µM is -3.6%.

Consider `N#Cc1ccc(N2CCCN(CC(=O)N3CCC3)CC2)cc1`, for which the cytotoxicity at 10 µM is -8.38%.

As for `CCCNC(c1ccc(F)cc1)c1cccnc1` (stereo not given), the cytotoxicity at 10 µM was determined as 3.41%.

Take `CS(=O)(=O)CCn1ccc(NC(=O)Cc2c[nH]c3ccccc23)n1`: the cytotoxicity at 10 µM stood at 2%.

On to `COCC(=O)N1CCCC(c2cc(C(F)F)n3ncnc3n2)C1` (stereo not given), for which the cytotoxicity at 10 µM is -8.43%.

For the molecule `CC(C)NC(=O)N1CCC2(CC1)[C@@H]1CN(C(=O)N(C)C)C[C@@H]1C(=O)N2C`, the cytotoxicity at 10 µM was found to be 4.32%.

Consider `CC[C@H]1CN2CC[C@H]1C[C@@H]2CNCc1ccc(OC)cc1`, for which the cytotoxicity at 10 µM was -1.19%.

For `Cc1ccc(-c2nc3cc(S(=O)(=O)N4CCCC4)ccc3n2C)o1`, the cytotoxicity at 10 µM is 1.38%.

For `CCS(=O)(=O)CCN1CCC(N(C)Cc2noc(C(C)C)n2)C1` (stereo not given), the cytotoxicity at 10 µM is -5.55%.

`Cc1nn(COc2cccc(F)c2)c(C)c1NC(=O)C1CC1`: the cytotoxicity at 10 µM was 5.62%.

Turning to `CC(O)CN(C)C(=O)Nc1ccn(-c2cccc(C(F)(F)F)c2)n1` (stereo not given), the cytotoxicity at 10 µM was found to be 4.85%.

As for `CN(Cc1cc(C2CC2)on1)C(=O)CN1CC(c2ccccc2)CC1=O` (stereo not given), the cytotoxicity at 10 µM was -6.72%.

For the molecule `CCCN(Cc1nc(-c2ccoc2)oc1C)CC1CCCO1` (stereo not given), the cytotoxicity at 10 µM amounted to 2.4%.

As to `Cc1cccnc1NC(=O)C1(n2cnnn2)CCCCC1`, the cytotoxicity at 10 µM was -2.43%.

As for `CCc1nc(NCC2CCCN(C(=O)C3CC3)C2)c2cnn(C)c2n1` (stereo not given), the cytotoxicity at 10 µM came out at 1.14%.

As for `O=C(CN1CCCc2cc(F)cc(F)c21)Nc1ccc(Br)cn1`, the cytotoxicity at 10 µM was 11%.

Regarding `COC(=O)c1ccc(N2CCC(N(C)c3ccccc3)CC2)nn1`, the cytotoxicity at 10 µM was -4.92%.

For the molecule `CCOC(=O)N1[C@@H](c2ccco2)[C@@H](CO)C[C@]12CCCCNC2=O`, the cytotoxicity at 10 µM was 0.644%.

For the molecule `COc1ncc(-c2cc(NCCN(C)C)nc3[nH]ccc23)c(OC)n1`, the cytotoxicity at 10 µM is -20.7%.

As for `COCCO[C@H]1CCN(Cc2cnn(C)c2)[C@H]1Cc1cccnc1`, the cytotoxicity at 10 µM amounted to 0.793%.

`CCc1c(C)sc2c1c(N)nc(=O)n2CCCN(C)C`: the cytotoxicity at 10 µM was 2.06%.

Regarding `COc1ccccc1CNc1c(O)c(=O)c1=O`, the cytotoxicity at 10 µM was determined as 4.65%.

As to `CCS(=O)(=O)N1CCC2(CN(C(=O)c3cscn3)C2)C1`, the cytotoxicity at 10 µM amounted to 10.8%.

With `CCn1cc(C(=O)NCc2cccnc2N(C)Cc2ccccc2)cn1`, the cytotoxicity at 10 µM was 1.18%.

Consider `O=C(C1CCOCC1)N1CCc2ncnc(-c3ccc(F)cc3)c2CC1`, for which the cytotoxicity at 10 µM is -6.28%.

Regarding `CC(C)NC(=O)[C@@H]1C[C@@H](N)CN1C(=O)CCSCc1ccccc1`, the cytotoxicity at 10 µM was determined as 0.719%.

For the molecule `O=S(=O)(c1ccccc1N1CC(n2cccn2)C1)C(F)(F)F`, the cytotoxicity at 10 µM worked out at 6.68%.

Take `O=C1CC(c2ccc3c(c2)OCO3)c2cn[nH]c2N1` (stereo not given): the cytotoxicity at 10 µM was found to be 13.3%.

As to `O=C(Cc1ccc(F)cc1)N1CCCC(c2n[nH]c3nccnc23)C1` (stereo not given), the cytotoxicity at 10 µM was 4.59%.

For the molecule `O=C1O[C@@H]2CN(c3ncccn3)C[C@@H]2N1CCCc1ccc(F)cc1`, the cytotoxicity at 10 µM is -0.74%.

Regarding `COCCN1CCO[C@@H]2CN(C(=O)Cc3ccccc3)CC[C@@H]2C1`, the cytotoxicity at 10 µM was 4.98%.

Turning to `CCCc1cc(NC2CCN(Cc3ccccn3)CC2)n2nccc2n1`, the cytotoxicity at 10 µM was -3.91%.

With `COCCC(=O)N(C)Cc1nc(C(F)(F)F)cs1`, the cytotoxicity at 10 µM stood at 23.3%.

Turning to `Cc1cc(C(=O)Nc2n[nH]c(C3CC3)n2)c2c(C)nn(C)c2n1`, the cytotoxicity at 10 µM is 0.583%.

As to `O=C(Nc1ccccc1)N1C[C@@H]2C[C@H](C(=O)N3CCCC3)[C@H](C1)O2`, the cytotoxicity at 10 µM is -3.29%.

Consider `Cc1cccc(C)c1OC1CN(C(=O)C2CCCN(C(=O)N(C)C)C2)C1` (stereo not given), for which the cytotoxicity at 10 µM was -0.545%.

On to `O=C(C[C@@H]1COC[C@H]2CN(CC3CCOCC3)C[C@@H]12)N1CCCCO1`, for which the cytotoxicity at 10 µM was 7.49%.

With `Cc1nccn1CCC1CCCCN1C(=O)c1ccc2nonc2c1` (stereo not given), the cytotoxicity at 10 µM was -6.55%.

As for `CN1CCc2[nH]nc(C(=O)N3CCCC4(CN(C)C(=O)O4)C3)c2C1` (stereo not given), the cytotoxicity at 10 µM was -53.6%.

Consider `CNC(=O)[C@@H]1[C@H]2CNCCN2C[C@H]1c1ccccc1`, for which the cytotoxicity at 10 µM is 3.28%.

Regarding `CN(CCn1nc2ccccn2c1=O)CC(=O)N(C)C1CCCCC1`, the cytotoxicity at 10 µM is -138%.

For `CN(C)[C@@H]1CN(C(=O)c2cc3ccc(F)cc3[nH]2)C[C@H]1O`, the cytotoxicity at 10 µM is 1.05%.

On to `Clc1ccc2cccnc2c1CNC1CCc2ncnn2C1` (stereo not given), for which the cytotoxicity at 10 µM was -6.53%.

For `Cc1nc(NC(=O)c2cccnc2N2CCOCC2)sc1C`, the cytotoxicity at 10 µM was -0.0261%.

For the molecule `c1cnn(CC2CCCN2Cc2cn3ccsc3n2)c1` (stereo not given), the cytotoxicity at 10 µM was -10.2%.

Regarding `CC(C)NC(=O)N1CCC(n2ccc(C(F)(F)F)n2)CC1`, the cytotoxicity at 10 µM was 3.02%.

On to `O=C(O)[C@@H]1CN(C(=O)CCCc2ccc(F)cc2)C[C@H]1C1CC1`, for which the cytotoxicity at 10 µM came out at 0.832%.

As for `O=C(Cn1nc2ccccc2n1)N1CCCn2cncc2C1`, the cytotoxicity at 10 µM amounted to 1.87%.

For `c1cnn([C@@H]2CN(Cc3nccs3)[C@@H]3CCCO[C@@H]32)c1`, the cytotoxicity at 10 µM stood at 9.07%.

For the molecule `Cc1cc(NC(=O)Cc2ccc3c(c2)OCO3)n(C)n1`, the cytotoxicity at 10 µM came out at 10.1%.

As to `Cc1cccc(N2CCN(C(=O)NC(C)c3nncn3C)CC2)c1C` (stereo not given), the cytotoxicity at 10 µM was -4.41%.

Turning to `O=C(NCc1cn2cccnc2n1)C1CC(=O)N(Cc2ccccn2)C1` (stereo not given), the cytotoxicity at 10 µM was 2.69%.

Turning to `Cc1ccc(C(NC(=O)CC2CCN(C(C)C)CC2)C(=O)O)cc1` (stereo not given), the cytotoxicity at 10 µM is -9.99%.

Turning to `CCN(CC1CCOC1)C(=O)c1ccn(-c2cc(C)ccc2OC)n1` (stereo not given), the cytotoxicity at 10 µM was determined as 6.16%.

In the case of `O=C(CCN1CCCCC1)Nc1c2c(cc3c1CCC3)CCC2`, the cytotoxicity at 10 µM amounted to 4.29%.

`CC(c1ccc2c(c1)OCO2)n1cc2nc(N(C)C)[nH]cc-2c1=O` (stereo not given): the cytotoxicity at 10 µM is -2.72%.

In the case of `N#Cc1cccc(CNCCNC(=O)Cc2cccc(F)c2)c1`, the cytotoxicity at 10 µM is 3.7%.

Take `CCc1ccc(NC(=O)C2OC(c3cccs3)=NN2C(C)=O)cc1` (stereo not given): the cytotoxicity at 10 µM is 4.64%.

`Cn1c(CN2CCN(CC3CCCO3)CC2)nc2ccccc21` (stereo not given): the cytotoxicity at 10 µM is -25.1%.

For `Cc1nc[nH]c1CN(Cc1ccccc1)Cc1nccs1`, the cytotoxicity at 10 µM stood at 2.14%.

On to `CC(C)c1noc(C2CCN(S(=O)(=O)c3cccs3)CC2)n1`, for which the cytotoxicity at 10 µM is 1.47%.

For `CN(C)CCN1CCC2(CC1)CN(c1cccnc1)C(=O)CO2`, the cytotoxicity at 10 µM worked out at 1.7%.

Take `CCc1ccc(C(=O)N2CCCC(c3nn[nH]n3)C2)cc1` (stereo not given): the cytotoxicity at 10 µM came out at 4.6%.

Regarding `Cc1ncsc1C(=O)NC1CCN(CC(=O)N(C)c2ccccc2)CC1`, the cytotoxicity at 10 µM came to 1.26%.

Turning to `CC1CCN(C(=O)c2cnn3c(-c4ccco4)ccnc23)CC1`, the cytotoxicity at 10 µM turned out to be 8.77%.

As to `O=S(=O)(c1ccc(-c2cnco2)cc1)N1CCCC2(CCNCC2)CC1`, the cytotoxicity at 10 µM was -11.2%.

Consider `O=C(N[C@H]1CCCC[C@@H]1O)c1ccc(-c2nc3ccccc3[nH]2)cc1`, for which the cytotoxicity at 10 µM is -1.43%.

`Cc1cnc(CCNC(=O)C2CN(C(=O)Cc3ccc(F)cc3)C2)s1`: the cytotoxicity at 10 µM came to 0.82%.

Turning to `CCNc1cc2c(nn1)CCN(C(=O)C1CCc3ccccc31)C2` (stereo not given), the cytotoxicity at 10 µM turned out to be 0.169%.

As for `CNc1ncc(CN(C)c2ncnc3onc(C)c23)cn1`, the cytotoxicity at 10 µM is -16.8%.

As for `Cc1cc(CN2CCN(c3ccc4nncn4n3)C(C)C2)no1` (stereo not given), the cytotoxicity at 10 µM is -4.66%.

In the case of `O[C@]12CCNC[C@H]1CN(c1ccnc3ccccc13)CC2`, the cytotoxicity at 10 µM stood at 8.33%.

Regarding `COc1ccc(-c2cnc(N)nc2C2CCCNC2)cc1` (stereo not given), the cytotoxicity at 10 µM is -1.51%.

Take `O=C(c1ccn(-c2ccccc2Cl)n1)N1CCSCC1`: the cytotoxicity at 10 µM came out at 15.6%.

Take `Cc1ccnc(C2CCN(c3ccnc(C)n3)C2)n1` (stereo not given): the cytotoxicity at 10 µM is -0.485%.

As to `CN(C)C(=O)c1nc(-c2ccc(S(C)(=O)=O)cc2)c2cnccn12`, the cytotoxicity at 10 µM was 7.27%.

On to `Cc1cc(C)c(C(=O)N2CCn3nc(C(=O)NCCN(C)C)cc3C2)[nH]1`, for which the cytotoxicity at 10 µM was -0.53%.

Take `CCN1CCN(CCNC(=O)c2sc(C(C)C)nc2C)CC1`: the cytotoxicity at 10 µM worked out at 6.23%.

As to `Cc1cc(=O)n2nc(Oc3ccc(F)c(F)c3)sc2n1`, the cytotoxicity at 10 µM is -15.8%.

As for `COc1ccccc1NCc1cscn1`, the cytotoxicity at 10 µM is -0.358%.

As to `Cc1cc(O)c(OCC(=O)Nc2nc3c(s2)CCCC3)cn1`, the cytotoxicity at 10 µM stood at 12.8%.

On to `CN(Cc1cccc(F)c1)C(=O)CN1CCOC(Cn2cncn2)C1` (stereo not given), for which the cytotoxicity at 10 µM was -2.09%.

As to `COCCNC(=O)c1nnc2ccc(N3CCOCC3)cc2n1`, the cytotoxicity at 10 µM was found to be 10.8%.

`COc1ccc(-n2ccnc2-c2cnc(C(C)C)nc2)cc1C(=O)O`: the cytotoxicity at 10 µM was -2.42%.

Turning to `CCc1ccccc1Nc1noc2c1CN(C(=O)c1ccn(C)n1)CC2`, the cytotoxicity at 10 µM came out at 0.295%.

For the molecule `CC(C)(O)CCc1ccc(C(=O)N2CCN(CCS(C)(=O)=O)CC2)cc1`, the cytotoxicity at 10 µM is -0.686%.

Turning to `Cc1nccnc1C1CCN(C2CCCC2O)CC1` (stereo not given), the cytotoxicity at 10 µM was -1.35%.

As for `Cc1nc(C)n(CC2CCCN(CCOc3ccc(F)cc3)C2)n1` (stereo not given), the cytotoxicity at 10 µM was -3.33%.

Consider `CNS(=O)(=O)c1ccc(C(=O)NCc2ccnc(OC)c2)cc1`, for which the cytotoxicity at 10 µM was found to be 2.86%.

Regarding `CC(NC(=O)c1cccs1)C(=O)NCc1ccccc1CN1CCCC1` (stereo not given), the cytotoxicity at 10 µM is -14.2%.
